Test results reported in ChEMBL document CHEMBL1212762, “In vivo activity of ceftobiprole in murine skin infections due to Staphylococcus aureus and Pseudomonas aeruginosa” (Antimicrob Agents Chemother, 2010).

What was measured:
Pseudomonas aeruginosa [1] = test: Antimicrobial activity against Pseudomonas aeruginosa OC 4351 infected in immunocompromized SKH1 mouse assessed as lesion volume at 1.6 mg/kg/day, sc measured after 48 hrs postinfection (reference value: 2234 mm3); assay type: functional; conditions: route subcutaneous
Pseudomonas aeruginosa [2] = test: Antimicrobial activity against Pseudomonas aeruginosa OC 4351 infected in immunocompromized SKH1 mouse assessed as lesion volume at 25 mg/kg/day, sc measured after 48 hrs postinfection (reference value: 2234 mm3); assay type: functional; conditions: route subcutaneous
Pseudomonas aeruginosa [3] = test: Antimicrobial activity against Pseudomonas aeruginosa OC 4351 infected in immunocompromized SKH1 mouse assessed as lesion volume at 100 mg/kg/day, sc measured after 48 hrs postinfection (reference value: 2234 mm3); assay type: functional; conditions: route subcutaneous
Pseudomonas aeruginosa [4] = test: Antimicrobial activity against Pseudomonas aeruginosa OC 4354 infected in immunocompromized SKH1 mouse assessed as log change in bacterial colony forming unit at 1.6 mg/kg/day, sc; assay type: functional; conditions: route subcutaneous
How it was run: (§1)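 Female SKH1 hairless mice made neutropenic with ip cyclophosphamide (150 mg/kg 5 days and 100 mg/kg 1 day before infection). 0.2 ml s.c. Cytodex bead (0.1% vol/vol) inoculum in BHI: OC 4351 left flank, OC 4354 right flank. Drug s.c. at 1, 3, 25, 27 h postinfection. Killed at 48 h; skin homogenised in saline, plated on TSA 18 h 37°C; Δlog CFU/g versus inoculum. 5 mice/dose, run twice.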

Pseudomonas aeruginosa [5] = test: Antimicrobial activity against Pseudomonas aeruginosa OC 4354 infected in immunocompromized SKH1 mouse assessed as log change in bacterial colony forming unit at 6.2 mg/kg/day, sc; assay type: functional; conditions: route subcutaneous; how it was run: as §1
Pseudomonas aeruginosa [6] = test: Antimicrobial activity against Pseudomonas aeruginosa OC 4354 infected in immunocompromized SKH1 mouse assessed as log change in bacterial colony forming unit at 100 mg/kg/day, sc; assay type: functional; conditions: route subcutaneous; how it was run: as §1
[7] = fT>MIC in Staphylococcus aureus Smith OC 4172 infected sc dosed SKH1 mouse at 50 mg/kg, sc administered twice at 1 and 3 hrs after infection; assay type: functional; conditions: route subcutaneous
[8] = fT>MIC in Staphylococcus aureus OC 8525 infected sc dosed SKH1 mouse at 50 mg/kg, sc administered twice at 1 and 3 hrs after infection; assay type: functional; conditions: route subcutaneous
[9] = fT>MIC in Pseudomonas aeruginosa OC 4351 infected sc dosed SKH1 mouse at 50 mg/kg, sc administered twice at 1 and 3 hrs after infection; assay type: functional; conditions: route subcutaneous
[10] = fT>MIC in Pseudomonas aeruginosa OC 4354 infected sc dosed SKH1 mouse at 50 mg/kg, sc administered twice at 1 and 3 hrs after infection; assay type: functional; conditions: route subcutaneous
[11] = fT>MIC in Staphylococcus aureus OC 4172 infected sc dosed SKH1 mouse administered in 24 hrs dosing interval; assay type: functional
How it was run: (§2)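 Plasma levels came from female hairless SKH1 mice given single s.c. doses at the nape 24 h after flank s.c. infection with Cytodex beads. S. aureus work used immunocompetent mice. P. aeruginosa work used mice made neutropenic with cyclophosphamide i.p., 150 mg/kg at day −5 and 100 mg/kg at day −1. Drug assayed by HPLC with diode-array detection. Noncompartmental analysis.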

[12] = fT>MIC in Staphylococcus aureus OC 8525 infected sc dosed SKH1 mouse administered in 24 hrs dosing interval; assay type: functional; how it was run: as §2
[13] = Tmax in immunocompromized SKH1 mouse skin at 50 mg/kg, sc; assay type: ADME, organism-based, Zone of skin; parameters: dose 50 mg/kg, route subcutaneous
How it was run: (§3)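 Female SKH1 hairless mice, immunocompetent or cyclophosphamide-neutropenic, infected s.c. with MRSA OC 8525 or P. aeruginosa OC 4354 on the Cytodex beads (left flank), sterile beads on the right. Single dose 24 h later: s.c. at the nape, or linezolid 50 mg/kg oral. Plasma and skin (DMSO homogenate) sampled over time, HPLC with diode array.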

Plasma = test: fCmax in immunocompromized SKH1 mouse plasma at 50 mg/kg, sc; assay type: ADME, organism-based; parameters: dose 50 mg/kg, route subcutaneous; conditions: in vivo; how it was run: as §3
[14] = Protein binding in mouse plasma; assay type: ADME, cell-free; conditions: read-out: PPB (converted)
Staphylococcus aureus [15] = test: Antimicrobial activity against methicillin-susceptible Staphylococcus aureus OC 4172 assessed as inhibition of growth by broth microdilution method; assay type: functional
[16] = Half life in immunocompetent SKH1 mouse plasma at 50 mg/kg, sc; assay type: ADME, organism-based; parameters: dose 50 mg/kg, route subcutaneous
[17] = Tmax in immunocompetent SKH1 mouse plasma at 50 mg/kg, sc; assay type: ADME, organism-based; parameters: dose 50 mg/kg, route subcutaneous; how it was run: as §3
[18] = Tmax in Staphylococcus aureus infected immunocompetent SKH1 mouse skin at 50 mg/kg, sc; assay type: ADME, organism-based, Zone of skin; parameters: dose 50 mg/kg, route subcutaneous; how it was run: as §3
Zone of skin [19] = test: fCmax in immunocompetent SKH1 mouse skin at 50 mg/kg, sc; assay type: ADME, organism-based; parameters: dose 50 mg/kg, route subcutaneous; conditions: in vivo; how it was run: as §3
Zone of skin [20] = test: fAUC (0-infinity) in Staphylococcus aureus infected immunocompetent SKH1 mouse skin at 50 mg/kg, sc; assay type: ADME, organism-based; parameters: dose 50 mg/kg, route subcutaneous; conditions: in vivo; how it was run: as §3
Staphylococcus aureus [21] = test: Antimicrobial activity against methicillin-susceptible Staphylococcus aureus Smith OC 4172 infected in SKH1 mouse assessed as log change in bacterial colony forming unit per gram of skin tissue at 1.6 mg/kg/day, sc (reference value: 1.6 deltalog CFU); assay type: functional; conditions: route subcutaneous
Staphylococcus aureus [22] = test: Antimicrobial activity against methicillin-susceptible Staphylococcus aureus Smith OC 4172 infected in SKH1 mouse assessed as log change in bacterial colony forming unit per gram of skin tissue at 25 mg/kg/day, sc (reference value: 1.6 deltalog CFU); assay type: functional; conditions: route subcutaneous
How it was run: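 Female hairless immunocompetent SKH1 mice were anaesthetised and injected s.c. with 0.2 ml Cytodex bead inoculum (0.1% vol/vol beads in BHI; 6.7–7.0 log10 CFU/mouse): MSSA OC 4172 in the left flank, MRSA OC 8525 in the right. Drug was given at 1, 3, 25 and 27 h post-infection. At 48 h, flank lesions were excised, weighed and homogenised in saline, then plated on TSA (18 h, 37°C). The value is Δlog CFU/g versus the inoculum, from 5 mice/dose, run twice and pooled.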

Staphylococcus aureus [23] = test: Antimicrobial activity against methicillin-susceptible Staphylococcus aureus Smith OC 4172 infected in SKH1 mouse assessed as log change in bacterial colony forming unit per gram of skin tissue at 100 mg/kg/day, sc (reference value: 1.6 deltalog CFU); assay type: functional; conditions: route subcutaneous
[24] = Half life in Pseudomonas aeruginosa infected immunocompromized SKH1 mouse skin at 50 mg/kg, sc
Staphylococcus aureus [25] = test: Antimicrobial activity against methicillin-resistant Staphylococcus aureus OC 8525 infected immunocompetent SKH1 mouse assessed as lesion volume at 25 mg/kg/day, sc measured after 48 hrs postinfection (reference value: 1535 mm3); conditions: route subcutaneous
Staphylococcus aureus [26] = test: Antimicrobial activity against methicillin-resistant Staphylococcus aureus OC 8525 infected immunocompetent SKH1 mouse assessed as lesion volume at 1.6 mg/kg/day, sc measured after 48 hrs postinfection (reference value: 1535 mm3); conditions: route subcutaneous
Staphylococcus aureus [27] = test: Antimicrobial activity against methicillin-susceptible Staphylococcus aureus Smith OC 4172 infected immunocompetent SKH1 mouse assessed as lesion volume at 1.6 mg/kg/day, sc measured after 48 hrs postinfection (reference value: 1181 mm3); conditions: route subcutaneous
Staphylococcus aureus [28] = test: Antimicrobial activity against methicillin-susceptible Staphylococcus aureus Smith OC 4172 infected immunocompetent SKH1 mouse assessed as lesion volume at 6.2 mg/kg/day, sc measured after 48 hrs postinfection (reference value: 1181 mm3); conditions: route subcutaneous

Nc1nc(/C(=N/O)C(=O)N[C@@H]2C(=O)N3C(C(=O)O)=C(/C=C4\CCN([C@@H]5CCNC5)C4=O)CS[C@H]23)ns1 [CEFTOBIPROLE]
Activity (Pseudomonas aeruginosa [1]): 1593 mm3
Activity (Pseudomonas aeruginosa [2]): 552 mm3
Activity (Pseudomonas aeruginosa [3]): 389 mm3
deltalog10CFU (Pseudomonas aeruginosa [4]): 1.7
deltalog10CFU (Pseudomonas aeruginosa [5]): -0.4
deltalog10CFU (Pseudomonas aeruginosa [6]): -1.4
fT>MIC [7]: >4 h
fT>MIC [8]: 3.3 h
fT>MIC [9]: 2.2 h
fT>MIC [10]: 2.2 h
fT>MIC [11]: >17%
fT>MIC [12]: 13.8%
Tmax [13]: 15 min
fCmax (Plasma): 69 µg/mL
fraction unbound [14]: 0.84
MIC (Staphylococcus aureus [15]): 0.25 µg/mL
half-life [16]: 13 min
Tmax [17]: 7.5 min
Tmax [18]: 15 min
fCmax (Zone of skin [19]): 17 µg/g
fAUC (Zone of skin [20]): 652 µg·min/mL
deltalog10CFU (Staphylococcus aureus [21]): -1
deltalog10CFU (Staphylococcus aureus [22]): 1.5
deltalog10CFU (Staphylococcus aureus [23]): -1.7
half-life [24]: 76 min
Activity (Staphylococcus aureus [25]): 642 mm3
Activity (Staphylococcus aureus [26]): 1058 mm3
Activity (Staphylococcus aureus [27]): 937 mm3
Activity (Staphylococcus aureus [28]): 885 mm3
